In ChEMBL document CHEMBL4311932, “Novel zafirlukast derivatives exhibit selective antibacterial activity against Porphyromonas gingivalis” (Medchemcomm, 2019):
Active and inactive are the calls of the source. The rule behind the calls is not given here.

How the values were obtained:
Porphyromonas gingivalis [1] = assay: Antibacterial activity against Porphyromonas gingivalis 381 assessed as bacterial growth inhibition at 100 uM measured after 2 hrs in anaerobic condition by WST1 assay relative to control; type: functional; settings: Porphyromonas gingivalis, 381, 2 h; read-out: GI
Procedure, shortened: (§1)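 P. gingivalis 381 was grown anaerobically in BHI with 5 µg/mL hemin and 1 µg/mL menadione to log phase (3-4 h). Cultures at 10^6/well in 90 µL broth were exposed for 2 h, then given WST-1 for another 2 h. A450 was read with a 600 nm reference. % growth inhibition was taken against medium-only control, using DMSO vehicle and tetracycline 1 µg/mL as comparators.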

Porphyromonas gingivalis [2] = assay: Antibacterial activity against Porphyromonas gingivalis 381 assessed as bacterial growth inhibition at 10 uM measured after 2 hrs in anaerobic condition by WST1 assay relative to control; type: functional; settings: Porphyromonas gingivalis, 381, 2 h; read-out: GI; procedure, shortened: as §1
Actinomyces naeslundii = assay: Antibacterial activity against Actinomyces naeslundii ATCC 49340 assessed as bacterial growth inhibition at 1 to 100 uM after 2 hrs in anaerobic condition by WST1 assay; type: functional, organism-based
Procedure, shortened: (§2)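 Log-phase cultures (3-4 h in BHI broth after overnight growth) were plated at 10^6 bacteria/well in 90 µL and treated for 2 h. WST-1 was then added for a further 2 h incubation, aerobic for S. sanguinis and anaerobic for the others, at 37 °C. A450 was read against a 600 nm reference. % inhibition = 100 × [OD(medium control) − OD(treated)]/OD(control). Compounds were dissolved in DMSO.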

Veillonella parvula = assay: Antibacterial activity against Veillonella parvula ATCC 10790 assessed as bacterial growth inhibition at 1 to 100 uM after 2 hrs in anaerobic condition by WST1 assay; type: functional, organism-based; procedure, shortened: as §2
[3] = test system: Aggregatibacter actinomycetemcomitans; assay: Antibacterial activity against Aggregatibacter actinomycetemcomitans JP2 assessed as bacterial growth inhibition at 1 to 100 uM after 2 hrs in anaerobic condition by WST1 assay; type: functional, organism-based; procedure, shortened: as §2
[4] = Induction of apoptosis in hTERT-immortalized human OKF6 cells assessed as viable cells at 1 to 10 uM after 24 hrs by AnnexinV-FITC/propidium iodide staining based flow cytometry analysis relative to control; settings: read-out: Activity
Procedure, shortened: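 After 24 h treatment of OKF6/hTERT cells, adherent cells (trypsinized) were pooled with cells recovered from supernatants and washed in PBS. They were stained with FITC-Annexin V plus propidium iodide for 15 min at room temperature. At least 10,000 events were acquired per sample (excitation 488 nm, emission 530 nm), with viable, apoptotic and necrotic fractions reported against DMSO.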

Fusobacterium nucleatum = assay: Antibacterial activity against Fusobacterium nucleatum ATCC 25586 assessed as bacterial growth inhibition at 1 to 100 uM after 2 hrs in anaerobic condition by WST1 assay relative to control; type: functional; procedure, shortened: as §2
Streptococcus sanguinis = assay: Antibacterial activity against Streptococcus sanguinis ATCC 10556 assessed as bacterial growth inhibition at 1 to 100 uM after 2 hrs in aerobic condition by WST1 assay relative to control; type: functional; procedure, shortened: as §2
[5] = Cytotoxicity against hTERT-immortalized human OKF6 cells assessed as cell death at 1 to 10 uM after 24 hrs by tryphan blue staining based assay
Procedure, shortened: (§3)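 OKF6/hTERT keratinocytes were grown in Ker-SFM with 25 µg/mL bovine pituitary extract and 0.2 ng/mL EGF at 37 °C, 5% CO2. Cells were seeded overnight at 10^5/well and exposed for 24 h to 1 or 10 µM in DMSO. Cells were then trypsinized, washed, mixed 1:1 with trypan blue and counted automatically for % live/dead. Two independent experiments were run in duplicate.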

[6] = Cytotoxicity against hTERT-immortalized human OKF6 cells assessed as cell viability at 1 uM after 24 hrs by tryphan blue staining based assay relative to control; settings: read-out: Activity; procedure, shortened: as §3
Porphyromonas gingivalis [7] = assay: Bactericidal activity against Porphyromonas gingivalis 381 at 1 uM treated for 24 hrs and measured after 7 days incubation in anaerobic condition by WST1 assay relative to control; type: functional; settings: in the assay text read “by CFU counting” for “by WST1 assay”, read-out: GI
Procedure, shortened: (§4)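 Viable-count assay on P. gingivalis 381 (10^6/well) grown anaerobically. Cultures were exposed for 24 h to agents dissolved in DMSO. 50 µL of 1:400 dilutions were spread on blood agar, and CFU/mL was counted after 7 days anaerobic incubation. Controls were medium or DMSO (negative) and tetracycline 2.25 µM (positive).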

[8] = Cytotoxicity against hTERT-immortalized human OKF6 cells assessed as reduction in cell viability after 24 hrs by tryphan blue staining based assay; settings: OKF6, 24 h
Procedure, shortened: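 OKF6/hTERT cells at 10^5/well in Ker-SFM were exposed for 24 h to 0, 1, 2.5, 5, 10, 15, 20, 25, 50 and 100 µM in DMSO. Viability was counted by trypan blue exclusion on an automated counter, in triplicate. IC50 was derived from a fitted concentration-response curve.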

Porphyromonas gingivalis [9] = assay: Bactericidal activity against Porphyromonas gingivalis 381 at 100 uM treated for 24 hrs and measured after 7 days incubation in anaerobic condition […]; type: functional, organism-based; procedure, shortened: as §4
Porphyromonas gingivalis [10] = assay: Bactericidal activity against Porphyromonas gingivalis 381 at 10 uM treated for 24 hrs and measured after 7 days incubation in anaerobic condition by CFU counting relative to control; settings: read-out: GI
Porphyromonas gingivalis [11] = assay: Antibacterial activity against Porphyromonas gingivalis 381 assessed as bacterial growth inhibition at 1 uM measured after 2 hrs in anaerobic condition by WST1 assay relative to control; type: functional; settings: Porphyromonas gingivalis, 381, 2 h; read-out: GI; procedure, shortened: as §1
Porphyromonas gingivalis [12] = assay: Antibacterial activity against Porphyromonas gingivalis 381 assessed as bacterial growth inhibition at 2.25 uM measured after 2 hrs in anaerobic condition by WST1 assay; type: functional, organism-based
Porphyromonas gingivalis [13] = assay: Bactericidal activity against Porphyromonas gingivalis 381 at 25 to 50 uM treated for 24 hrs and measured after 7 days incubation in anaerobic condition […]; type: functional, organism-based; procedure, shortened: as §4
Porphyromonas gingivalis [14] = assay: Antibacterial activity against Porphyromonas gingivalis 381 assessed as bacterial growth inhibition at 25 to 50 uM measured after 2 hrs in anaerobic condition by WST1 assay; type: functional, organism-based

## COc1ccc(Cc2cn(C)c3ccc([N+](=O)[O-])cc23)cc1C(=O)NS(=O)(=O)c1ccccc1
Porphyromonas gingivalis [1]
  inhibition of growth at 100 µM: 100%
Porphyromonas gingivalis [2]
  inhibition of growth at 10 µM: 90 to 100%
Actinomyces naeslundii
  growth inhibition (GI): inactive
Veillonella parvula
  inhibition: inactive
[3]
  inhibition: inactive
[4]
  viability at 24 h, up to 10 µM: 50 to 70%
Fusobacterium nucleatum
  inhibition (INH): 20%
Streptococcus sanguinis
  inhibition (INH): 20%
[5]
  Activity: Non-Toxic
[6]
  viability at 24 h, 1 µM: 70 to 90%
Porphyromonas gingivalis [7]
  inhibition of growth at 1 µM: 60%
[8]
  IC50: 54 µM
Porphyromonas gingivalis [9]
  Activity: Active
Porphyromonas gingivalis [10]
  inhibition of growth at 10 µM: 100%
Porphyromonas gingivalis [11]
  inhibition of growth at 1 µM: 15 to 40%

## COc1cc(C(=O)NS(=O)(=O)c2ccccc2)ccc1Cc1cn(C)c2ccccc12
Porphyromonas gingivalis [1]
  inhibition of growth at 100 µM: 60%

## Cn1cc(Cc2ccc(C(=O)NS(=O)(=O)c3ccccc3)cc2)c2ccccc21
Porphyromonas gingivalis [1]
  inhibition of growth at 100 µM: 100%
Porphyromonas gingivalis [2]
  inhibition of growth at 10 µM: 90 to 100%

## CN(C)[C@@H]1C(O)=C(C(N)=O)C(=O)[C@@]2(O)C(O)=C3C(=O)c4c(O)cccc4[C@@](C)(O)[C@H]3C[C@@H]12
Porphyromonas gingivalis [12]
  growth inhibition (GI): Active

## COc1ccc(Cc2c[nH]c3ccccc23)cc1C(=O)NS(=O)(=O)c1ccccc1
Porphyromonas gingivalis [1]
  inhibition of growth at 100 µM: 100%
Porphyromonas gingivalis [2]
  inhibition of growth at 10 µM: 40%

## COc1ccc(Cc2cn(C)c3ccccc23)cc1C(=O)NS(=O)(=O)c1ccccc1
Porphyromonas gingivalis [1]
  inhibition of growth at 100 µM: 100%
Porphyromonas gingivalis [2]
  inhibition of growth at 10 µM: 90 to 100%

## COc1ccc(Cc2cn(C)c3ccc([N+](=O)[O-])cc23)cc1C(=O)NS(=O)(=O)c1ccccc1C
Porphyromonas gingivalis [1]
  inhibition of growth at 100 µM: 100%
Porphyromonas gingivalis [2]
  inhibition of growth at 10 µM: 90 to 100%
Actinomyces naeslundii
  inhibition: inactive
Veillonella parvula
  inhibition: inactive
[3]
  inhibition: inactive
[4]
  viability at 24 h, up to 10 µM: 50 to 70%
Fusobacterium nucleatum
  inhibition (INH): 20%
Streptococcus sanguinis
  inhibition (INH): 20%
[5]
  Activity: Toxic
[6]
  viability at 24 h, 1 µM: 70 to 90%
[8]
  IC50: 230 µM
Porphyromonas gingivalis [9]
  Activity: Active
Porphyromonas gingivalis [11]
  inhibition of growth at 1 µM: 15 to 40%

## COc1ccc(Cc2c[nH]c3ccccc23)cc1C(=O)NS(=O)(=O)c1ccccc1C
Porphyromonas gingivalis [1]
  inhibition of growth at 100 µM: 100%
Porphyromonas gingivalis [2]
  inhibition of growth at 10 µM: 80%

## COc1ccc(Cc2cn(C)c3ccccc23)cc1C(=O)NS(=O)(=O)c1ccccc1C
Porphyromonas gingivalis [1]
  inhibition of growth at 100 µM: 100%
Porphyromonas gingivalis [2]
  inhibition of growth at 10 µM: 90 to 100%
Actinomyces naeslundii
  growth inhibition (GI): inactive
Veillonella parvula
  inhibition: inactive
[3]
  inhibition: inactive
[4]
  viability at 24 h, up to 10 µM: 50 to 70%
Fusobacterium nucleatum
  inhibition (INH): 20%
Streptococcus sanguinis
  inhibition (INH): 20%
[5]
  Activity: Toxic
[6]
  viability at 24 h, 1 µM: 70 to 90%
[8]
  IC50: 16 µM
Porphyromonas gingivalis [11]
  inhibition of growth at 1 µM: 15 to 40%

## COc1cc(C(=O)NS(=O)(=O)c2ccccc2C)ccc1Cc1cn(C)c2ccccc12
Porphyromonas gingivalis [1]
  inhibition of growth at 100 µM: 60%

## Cc1ccccc1S(=O)(=O)NC(=O)c1ccc(Cc2c[nH]c3ccccc23)cc1
Porphyromonas gingivalis [1]
  inhibition of growth at 100 µM: 100%
Porphyromonas gingivalis [2]
  inhibition of growth at 10 µM: 90%

## COc1cc(C(=O)NS(=O)(=O)c2ccccc2C)ccc1Cc1cn(C)c2ccc(NC(=O)OC3CCCC3)cc12
Porphyromonas gingivalis [13]
  Activity: Active
Porphyromonas gingivalis [14]
  growth inhibition (GI): Active

## O=C(NS(=O)(=O)c1ccccc1)c1ccc(Cc2c[nH]c3ccccc23)cc1
Porphyromonas gingivalis [1]
  inhibition of growth at 100 µM: 100%
Porphyromonas gingivalis [2]
  inhibition of growth at 10 µM: 40%
